The values below come from ChEMBL document CHEMBL3286381 (J Med Chem, 2014).

Test [1] addresses T1, Ectonucleotide pyrophosphatase/phosphodiesterase family member 1 (Homo sapiens) (UniProt P22413).
T1 sequence (whole entry): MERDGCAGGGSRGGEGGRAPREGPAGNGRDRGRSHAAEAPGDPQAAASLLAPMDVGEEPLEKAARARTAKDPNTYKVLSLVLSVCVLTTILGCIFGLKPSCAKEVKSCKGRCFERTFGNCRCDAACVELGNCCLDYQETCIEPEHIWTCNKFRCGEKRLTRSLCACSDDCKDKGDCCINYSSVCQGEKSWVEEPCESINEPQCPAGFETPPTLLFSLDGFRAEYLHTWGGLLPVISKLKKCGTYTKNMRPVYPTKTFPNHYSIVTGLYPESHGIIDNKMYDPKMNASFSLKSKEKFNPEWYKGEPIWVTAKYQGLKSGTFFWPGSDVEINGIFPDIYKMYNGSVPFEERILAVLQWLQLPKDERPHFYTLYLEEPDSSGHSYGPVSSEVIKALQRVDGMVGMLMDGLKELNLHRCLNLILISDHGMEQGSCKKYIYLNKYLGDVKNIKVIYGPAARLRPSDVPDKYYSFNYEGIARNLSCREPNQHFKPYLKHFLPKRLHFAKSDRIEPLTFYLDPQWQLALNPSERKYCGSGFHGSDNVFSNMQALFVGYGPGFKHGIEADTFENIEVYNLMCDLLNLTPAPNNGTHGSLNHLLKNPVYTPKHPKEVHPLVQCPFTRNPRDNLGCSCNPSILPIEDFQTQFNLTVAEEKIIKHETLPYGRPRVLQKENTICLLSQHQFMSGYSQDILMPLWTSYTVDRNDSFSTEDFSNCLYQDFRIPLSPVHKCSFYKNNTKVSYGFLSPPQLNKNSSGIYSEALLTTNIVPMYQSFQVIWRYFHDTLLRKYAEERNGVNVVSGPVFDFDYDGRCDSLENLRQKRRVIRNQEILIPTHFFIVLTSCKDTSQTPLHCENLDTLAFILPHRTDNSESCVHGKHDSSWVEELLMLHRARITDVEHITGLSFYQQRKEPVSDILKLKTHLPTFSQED
As to the kind of experiment: Inhibition of human NPP1 using pNP-TMP as substrate at 100 uM after 20 mins by reversed-phase HPLC analysis.

Test [2] concerns the target T1, Ectonucleotide pyrophosphatase/phosphodiesterase family member 1 (Homo sapiens). Nature of the test: Inhibition of NPP1 in human HTB-85 cells using pNP-TMP as substrate at 100 uM after 20 mins […]. The class given is cell-based. The method, boiled down:
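Assay on intact human osteocarcinoma HTB-85 (SaOS-2) cells as native NPP1 source, in 0.5 mL incubation mixture. pNP-TMP is added to 100 μM final with inhibitor at 100 μM. After 20 min, p-nitrophenol is read at 410 nm. Substrate alone is set as 100%. Three experiments in triplicate.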

Test [3] has as its target T2, Ectonucleoside triphosphate diphosphohydrolase 2 (Homo sapiens) (UniProt Q9Y5L3).
T2 sequence (whole entry): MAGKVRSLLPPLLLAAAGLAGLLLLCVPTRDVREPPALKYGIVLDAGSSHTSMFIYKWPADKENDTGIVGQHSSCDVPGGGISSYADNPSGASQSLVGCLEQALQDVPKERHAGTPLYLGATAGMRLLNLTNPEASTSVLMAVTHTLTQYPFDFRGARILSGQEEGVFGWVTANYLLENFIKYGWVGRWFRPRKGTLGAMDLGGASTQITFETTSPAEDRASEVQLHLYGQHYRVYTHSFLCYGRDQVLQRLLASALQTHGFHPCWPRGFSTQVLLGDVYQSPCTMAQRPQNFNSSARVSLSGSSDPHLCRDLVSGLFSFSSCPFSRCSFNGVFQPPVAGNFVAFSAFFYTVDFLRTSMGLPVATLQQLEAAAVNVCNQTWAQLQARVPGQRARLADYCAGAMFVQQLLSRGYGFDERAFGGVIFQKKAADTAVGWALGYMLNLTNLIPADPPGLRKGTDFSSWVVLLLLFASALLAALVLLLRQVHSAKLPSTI
Nature of the test: Inhibition of human NTPDase-2 using ATP as substrate assessed as inorganic phosphate release at 100 uM after 15 mins relative to control. The method, boiled down: (§1)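 Protein extracts are from COS-7 cells transiently transfected with human NTPDase1, 2, 3 or 8. Extract is preincubated for 3 min at 37 °C in Tris–Ringer buffer (pH 7.3). […] Three experiments in triplicate.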

The target in test [4] is T3, Ectonucleoside triphosphate diphosphohydrolase 3 (Homo sapiens) (UniProt O75355).
T3 sequence (whole entry): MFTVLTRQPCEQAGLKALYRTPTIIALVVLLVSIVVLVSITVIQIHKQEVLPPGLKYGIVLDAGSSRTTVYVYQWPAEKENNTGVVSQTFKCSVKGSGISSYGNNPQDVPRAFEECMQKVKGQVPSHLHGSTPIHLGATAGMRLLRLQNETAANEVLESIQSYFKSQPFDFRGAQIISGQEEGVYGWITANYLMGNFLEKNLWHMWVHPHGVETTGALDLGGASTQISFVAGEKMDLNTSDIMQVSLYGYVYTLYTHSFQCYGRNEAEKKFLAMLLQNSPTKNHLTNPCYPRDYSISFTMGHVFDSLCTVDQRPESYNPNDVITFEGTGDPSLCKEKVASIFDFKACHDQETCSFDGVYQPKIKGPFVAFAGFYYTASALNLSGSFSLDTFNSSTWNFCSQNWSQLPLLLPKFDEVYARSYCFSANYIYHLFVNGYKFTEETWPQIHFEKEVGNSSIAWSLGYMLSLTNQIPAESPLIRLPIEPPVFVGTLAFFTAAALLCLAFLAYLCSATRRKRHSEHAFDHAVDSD
As to the kind of experiment: Inhibition of human NTPDase-3 using ATP as substrate assessed as inorganic phosphate release at 100 uM after 15 mins relative to control. A digest of the protocol:
as §1

The target of test [5] is T4, Ectonucleoside triphosphate diphosphohydrolase 8 (Homo sapiens) (UniProt Q5MY95).
T4 sequence (whole entry): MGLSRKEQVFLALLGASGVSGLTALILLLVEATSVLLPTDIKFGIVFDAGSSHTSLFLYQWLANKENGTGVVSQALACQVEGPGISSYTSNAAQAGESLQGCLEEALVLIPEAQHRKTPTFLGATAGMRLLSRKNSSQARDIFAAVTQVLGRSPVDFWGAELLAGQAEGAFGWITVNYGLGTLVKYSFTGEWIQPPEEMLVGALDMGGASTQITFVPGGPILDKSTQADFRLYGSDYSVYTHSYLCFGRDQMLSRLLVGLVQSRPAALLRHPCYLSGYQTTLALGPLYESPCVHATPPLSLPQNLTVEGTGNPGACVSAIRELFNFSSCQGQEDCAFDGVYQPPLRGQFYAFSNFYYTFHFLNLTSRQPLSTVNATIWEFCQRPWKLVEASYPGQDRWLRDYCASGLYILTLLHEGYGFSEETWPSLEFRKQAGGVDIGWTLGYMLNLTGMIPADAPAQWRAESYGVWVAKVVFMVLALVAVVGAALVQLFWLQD
As to the kind of experiment: Inhibition of human NTPDase-8 using ATP as substrate assessed as inorganic phosphate release at 100 uM after 15 mins relative to control. The method, boiled down:
as §1

The target of test [6] is P2Y purinoceptor 1 (Homo sapiens) (UniProt P47900). As to the kind of experiment: Agonist activity at human P2Y1 receptor expressed in human 1321N1 cells assessed as increase of intracellular calcium level up to 10 uM after 30 mins using fura-2 AM by fluorescence assay. The format is functional, cell-based.

Active and inactive are the calls of the source. The rule behind the calls is not given here. Some results are limits rather than exact numbers.

Chain of P2Y purinoceptor 1 (Homo sapiens) (P47900 whole entry): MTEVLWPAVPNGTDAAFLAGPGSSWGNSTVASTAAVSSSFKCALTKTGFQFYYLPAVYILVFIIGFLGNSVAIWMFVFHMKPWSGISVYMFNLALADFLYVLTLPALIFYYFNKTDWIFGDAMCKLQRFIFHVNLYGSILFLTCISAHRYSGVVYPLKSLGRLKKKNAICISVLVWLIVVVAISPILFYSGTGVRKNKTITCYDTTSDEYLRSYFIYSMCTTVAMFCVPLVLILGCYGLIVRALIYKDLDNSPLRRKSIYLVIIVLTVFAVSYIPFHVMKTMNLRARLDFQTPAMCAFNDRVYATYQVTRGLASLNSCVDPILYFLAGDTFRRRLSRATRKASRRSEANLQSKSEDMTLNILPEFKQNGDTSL

`Nc1ncnc2c1ncn2[C@@H]1O[C@H](CO[P@](O)(=S)OP(=O)(O)CP(=O)(O)O)[C@@H](O)[C@H]1O`: the inhibition in test [1] was more than 90%; in test [3], 15.4%; in test [4], 26.8%; in test [5], 0.5%. Further, the inhibition result in test [2] is “Active”. The result in test [6] was inactive.
As to `Nc1ncnc2c1ncn2[C@@H]1O[C@H](CO[P@@](O)(=S)OP(=O)(O)CP(=O)(O)O)[C@@H](O)[C@H]1O`, the inhibition was more than 90% in test [1], 12.7% in test [3], 24% in test [4] and 1.5% in test [5]. The inhibition entry in test [2] is “Active”. Moreover, in test [6], the result was inactive.
For the molecule `Nc1ncnc2c1ncn2[C@@H]1O[C@H](CO[P@](O)(=S)OP(=O)(O)C(Cl)(Cl)P(=O)(O)O)[C@@H](O)[C@H]1O`, the inhibition in test [1] was more than 90%; in test [3] it was 11.2%; in test [4] it was 21.8%; in test [5], 4.9%. Besides, the inhibition result in test [2] is “Active”. Besides, the result in test [6] was inactive.
Take `Nc1ncnc2c1ncn2[C@@H]1O[C@H](COP(=O)(O)CP(=O)(O)OP(O)(O)=S)[C@@H](O)[C@H]1O`: the inhibition is more than 90% in test [1], 16.3% in test [3], 40.2% in test [4] and 7% in test [5]. Further, the inhibition entry in test [2] is “Active”. Also, in test [6], the outcome was inactive.
For `Nc1ncnc2c1ncn2[C@@H]1O[C@H](CO[P@@](O)(=S)OP(=O)(O)C(Cl)(Cl)P(=O)(O)O)[C@@H](O)[C@H]1O`, the inhibition was more than 90% in test [1], 9.9% in test [3], 18.7% in test [4] and 0.5% in test [5]. Also, the inhibition entry in test [2] was “Active”. Besides, in test [6], the result was inactive.
